Tests used:
[1] = target: T1, Serotonin 3 (5-HT3) receptor (Rattus norvegicus, UniProt P35563+Q9JJ16); assay: Binding affinity at 5-hydroxytryptamine 3 receptor in rat cortical membrane by [3H]graniestron displacement.; format: cell membranes
T1 sequence (P35563 whole entry): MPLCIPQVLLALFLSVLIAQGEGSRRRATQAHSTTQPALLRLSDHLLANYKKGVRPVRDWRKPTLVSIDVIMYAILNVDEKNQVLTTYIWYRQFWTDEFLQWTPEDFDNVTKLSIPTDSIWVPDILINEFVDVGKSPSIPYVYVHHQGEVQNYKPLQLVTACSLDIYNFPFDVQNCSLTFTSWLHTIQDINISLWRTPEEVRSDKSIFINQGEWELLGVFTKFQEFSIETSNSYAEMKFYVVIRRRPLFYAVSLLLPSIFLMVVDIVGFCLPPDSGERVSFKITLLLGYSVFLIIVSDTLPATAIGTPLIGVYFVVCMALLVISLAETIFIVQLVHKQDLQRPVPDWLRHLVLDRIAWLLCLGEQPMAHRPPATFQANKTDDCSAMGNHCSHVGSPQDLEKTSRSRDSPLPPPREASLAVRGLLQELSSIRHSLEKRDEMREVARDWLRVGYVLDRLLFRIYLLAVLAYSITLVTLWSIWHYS
T1 sequence (Q9JJ16 whole entry): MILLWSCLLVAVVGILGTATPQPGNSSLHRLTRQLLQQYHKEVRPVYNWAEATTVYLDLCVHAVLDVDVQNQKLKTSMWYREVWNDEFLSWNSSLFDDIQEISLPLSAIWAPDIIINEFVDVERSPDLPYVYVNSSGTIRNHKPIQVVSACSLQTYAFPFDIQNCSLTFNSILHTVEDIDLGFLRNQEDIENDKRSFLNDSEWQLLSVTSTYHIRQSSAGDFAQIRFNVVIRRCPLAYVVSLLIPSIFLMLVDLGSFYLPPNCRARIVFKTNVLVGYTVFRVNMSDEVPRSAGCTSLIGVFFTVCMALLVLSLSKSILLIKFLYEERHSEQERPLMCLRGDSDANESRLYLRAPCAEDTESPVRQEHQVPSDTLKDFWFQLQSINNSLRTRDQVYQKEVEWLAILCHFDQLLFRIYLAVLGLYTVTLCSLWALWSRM
Procedure, shortened: (§1)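 Cortex and hippocampus of male Wistar rats homogenized in 50 mM Hepes pH 7.4 and assayed in 50 mM Hepes HCl pH 7.4. Filtered on GF/B presoaked in 0.1% polyethylenimine. Ki by Cheng-Prusoff from IC50. Mean ± SEM of three.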

[2] = target: T1, Serotonin 3 (5-HT3) receptor; assay: Ability to displace [3H]granisetron specifically bound to 5-hydroxytryptamine 3 receptor in rat cortical membrane; format: cell membranes; procedure, shortened: as §1
[3] = target: T2, 5-hydroxytryptamine receptor 1A (Rattus norvegicus, UniProt P19327); assay: Ability to displace [3H]- -OH-DPAT bound to 5-hydroxytryptamine 1A receptor in rat hippocampus; format: tissue-based
T2 sequence (P19327 whole entry): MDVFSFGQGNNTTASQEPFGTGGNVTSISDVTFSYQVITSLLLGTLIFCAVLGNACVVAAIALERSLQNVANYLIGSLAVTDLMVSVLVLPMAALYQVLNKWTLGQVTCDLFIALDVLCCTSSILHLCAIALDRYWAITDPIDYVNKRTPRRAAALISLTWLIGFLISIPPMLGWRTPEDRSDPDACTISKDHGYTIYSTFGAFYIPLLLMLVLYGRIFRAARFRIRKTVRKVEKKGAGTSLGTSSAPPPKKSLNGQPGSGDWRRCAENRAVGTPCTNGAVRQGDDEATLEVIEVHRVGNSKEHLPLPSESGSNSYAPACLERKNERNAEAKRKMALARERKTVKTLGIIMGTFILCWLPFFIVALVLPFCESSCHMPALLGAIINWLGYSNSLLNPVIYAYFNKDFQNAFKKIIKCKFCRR
Procedure, shortened: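 Male Wistar rat hippocampal membranes in 50 mM Tris HCl pH 7.4. Stopped by GF/B filtration, counted by scintillation. IC50 from competition curves, converted to Ki by Cheng-Prusoff. Mean ± SEM of three determinations.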

[4] = target: 5-hydroxytryptamine receptor 1B (Rattus norvegicus, UniProt P28564); assay: Ability to displace [3H]5-HT bound to 5-hydroxytryptamine 1B receptor in rat striatum; format: tissue-based
Procedure, shortened: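 Striatal membranes from male Wistar rats in 50 mM Tris HCl pH 7.7 with 10 μM pargyline, 4 mM CaCl2 and 0.1% ascorbic acid. Filtration and scintillation counting. Ki from IC50 via Cheng-Prusoff. Mean ± SEM, n=3.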

[5] = target: 5-hydroxytryptamine receptor 2A (Rattus norvegicus, UniProt P14842); assay: Ability to displace [3H]ketanserin bound to 5-hydroxytryptamine 2A receptor in rat pre-frontal cortex; format: tissue-based
Procedure, shortened: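 Rat prefrontal cortex membranes (male Wistar) in 50 mM Tris HCl pH 7.7. […] Nonspecific binding with 3 μM ketanserin. Filtered and counted by scintillation. IC50 converted to Ki via Cheng-Prusoff. Mean ± SEM of three determinations.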

[6] = target: T3, 5-hydroxytryptamine receptor 2C (Rattus norvegicus, UniProt P08909); assay: Ability to displace [3H]mesulergine bound to 5-hydroxytryptamine 2C receptor in rat cortex; format: tissue-based
T3 sequence (P08909 whole entry): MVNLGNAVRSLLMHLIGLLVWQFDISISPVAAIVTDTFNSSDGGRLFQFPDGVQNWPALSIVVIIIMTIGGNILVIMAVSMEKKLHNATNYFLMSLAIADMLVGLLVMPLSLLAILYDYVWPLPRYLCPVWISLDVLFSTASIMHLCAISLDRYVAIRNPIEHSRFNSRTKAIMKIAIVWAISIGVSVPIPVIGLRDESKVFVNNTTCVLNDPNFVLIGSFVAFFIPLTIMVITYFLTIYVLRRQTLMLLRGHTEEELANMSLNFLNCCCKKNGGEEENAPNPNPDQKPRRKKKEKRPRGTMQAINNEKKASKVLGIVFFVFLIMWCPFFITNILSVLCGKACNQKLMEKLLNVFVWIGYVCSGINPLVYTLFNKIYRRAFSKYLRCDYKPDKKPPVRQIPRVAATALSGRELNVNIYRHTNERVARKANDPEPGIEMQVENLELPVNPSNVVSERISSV
Procedure, shortened: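 Cortical membranes from male Wistar rats in 50 mM Tris HCl pH 7.7 with 10 μM pargyline, 4 mM CaCl2 and 0.1% ascorbic acid. Nonspecific binding with 1 μM mianserine. Filtration assay. Ki from IC50 via Cheng-Prusoff. Mean ± SEM, n=3.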

[7] = target: Sodium-dependent serotonin transporter (Rattus norvegicus, UniProt P31652); assay: Ability to displace [3H]paroxetine bound to Serotonin transporter receptor in rat forebrain
Procedure, shortened: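 Rat forebrain membranes (male Wistar), stored at -80 °C, in 50 mM Tris HCl pH 7.4. Nonspecific binding with 1 μM 6-nitroquipazine. Filtered on GF/B presoaked in 0.5% polyethylenimine. Ki from IC50 via Cheng-Prusoff. Mean ± SEM of three.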

5-hydroxytryptamine receptor 2A, sequence (P14842 whole entry): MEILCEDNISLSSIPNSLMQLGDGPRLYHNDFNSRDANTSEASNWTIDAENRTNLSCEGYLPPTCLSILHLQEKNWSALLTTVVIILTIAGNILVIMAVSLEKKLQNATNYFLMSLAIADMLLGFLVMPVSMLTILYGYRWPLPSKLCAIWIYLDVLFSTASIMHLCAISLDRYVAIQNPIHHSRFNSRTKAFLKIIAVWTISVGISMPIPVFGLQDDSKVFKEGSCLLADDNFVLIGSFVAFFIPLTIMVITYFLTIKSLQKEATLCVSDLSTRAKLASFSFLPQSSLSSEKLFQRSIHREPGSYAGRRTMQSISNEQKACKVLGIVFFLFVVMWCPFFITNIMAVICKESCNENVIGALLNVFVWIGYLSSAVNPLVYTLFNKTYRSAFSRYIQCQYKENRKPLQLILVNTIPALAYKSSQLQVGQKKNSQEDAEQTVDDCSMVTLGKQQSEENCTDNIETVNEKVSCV
Sodium-dependent serotonin transporter, sequence (P31652 whole entry): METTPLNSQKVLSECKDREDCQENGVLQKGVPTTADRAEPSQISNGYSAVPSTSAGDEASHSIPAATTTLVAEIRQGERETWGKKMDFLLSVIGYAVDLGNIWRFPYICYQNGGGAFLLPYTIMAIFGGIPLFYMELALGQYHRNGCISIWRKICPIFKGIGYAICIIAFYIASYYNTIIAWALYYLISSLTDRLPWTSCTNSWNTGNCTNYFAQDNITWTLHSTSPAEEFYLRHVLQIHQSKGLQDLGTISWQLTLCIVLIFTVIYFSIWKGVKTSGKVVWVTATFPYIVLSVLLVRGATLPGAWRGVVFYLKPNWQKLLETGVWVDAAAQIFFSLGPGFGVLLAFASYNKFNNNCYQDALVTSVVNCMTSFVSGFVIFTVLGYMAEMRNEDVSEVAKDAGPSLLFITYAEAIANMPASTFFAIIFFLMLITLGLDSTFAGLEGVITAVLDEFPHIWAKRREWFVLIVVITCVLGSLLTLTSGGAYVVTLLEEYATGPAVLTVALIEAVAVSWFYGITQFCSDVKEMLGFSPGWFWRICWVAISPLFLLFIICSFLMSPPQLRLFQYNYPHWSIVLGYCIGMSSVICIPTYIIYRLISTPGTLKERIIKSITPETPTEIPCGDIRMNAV
5-hydroxytryptamine receptor 1B, sequence (P28564 whole entry): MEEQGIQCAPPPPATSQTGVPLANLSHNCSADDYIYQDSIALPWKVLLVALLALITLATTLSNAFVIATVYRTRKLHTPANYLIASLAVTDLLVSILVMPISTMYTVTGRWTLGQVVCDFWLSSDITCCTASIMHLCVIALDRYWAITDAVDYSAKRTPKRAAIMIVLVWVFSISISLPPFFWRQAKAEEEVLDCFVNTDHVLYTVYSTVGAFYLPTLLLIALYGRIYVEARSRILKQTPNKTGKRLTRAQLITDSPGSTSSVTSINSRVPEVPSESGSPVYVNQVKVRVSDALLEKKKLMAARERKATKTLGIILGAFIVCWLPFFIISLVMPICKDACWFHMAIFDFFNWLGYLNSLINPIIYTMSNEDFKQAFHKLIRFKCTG

Row | SMILES | Ki [2] [nM] | Ki [1] [nM] | other results
1 | CN1CCN(c2cccc(C34C[C@H]5C[C@@H](C3)C[C@@H](C4)C5)n2)CC1 | > 550 |  | Log Ki [1]: < -6.26
2 | c1ccc(CN2CCN(c3nc4ccccc4c4c3CCCC4)CC2)cc1 | 11 |  | 
3 | CN1CCN(c2ccc3c(n2)C2CCCCC2CC3)CC1 (stereo not given) | 660 | 661 | 
4 | CN1CCN(c2nc3c(c4c2CCCC4)CCCC3)CC1 | 110 | 110 | 
5 | C[N+]1(C)CCN(c2nc3ccccc3c3c2CCCC3)CC1 | 13 |  | 
6 | CCN1CCN(c2nc3ccccc3c3c2CCCC3)CC1 | 1.9 |  | 
7 | CN1CCN(c2ccc3c(n2)CCc2ccccc2-3)CC1 | 830 | 832 | 
8 | c1ccc2c3c(c(N4CCOCC4)nc2c1)CCCC3 | > 17000 |  | 
9 | CN1CCN(c2ccc3c(n2)-c2ccccc2CCC3)CC1 | > 550 |  | Log Ki [1]: < -6.26
10 | CN1CCN(c2nc3ccccc3c3c2CC2CCC3C2)CC1 (stereo not given) | 0.83 | 0.832 | Ki [3]: 2400 nM; Ki [4]: 2300 nM; Ki [5]: 3700 nM; Ki [6]: 2800 nM; Ki [7]: 24000 nM
11 | CN1CCN(c2ccc3ccccc3n2)CC1 | 3 | 3.02 | 
12 | CN1CCN(c2ccc3ccc4ccccc4c3n2)CC1 | 200 | 200 | 
13 | CN1CCN(c2ccc3c(n2)-c2ccccc2CC3)CC1 | 200 | 200 | 
14 | CN1CCN(c2ccc3c(n2)-c2ccccc2C3)CC1 | 14 | 14.1 | Ki [3]: 5700 nM; Ki [4]: 3800 nM; Ki [5]: 2600 nM; Ki [6]: 16000 nM; Ki [7]: 59 nM
15 | CN1CCCN(c2nc3ccccc3c3c2CCCC3)CC1 | 4.8 |  | 
16 | CN1CCN(c2nc3ccccc3c3ccccc23)CC1 | 1.9 | 1.91 | 
17 | CN1CCN(c2nc3ccccc3c3c2CCCC3)CC1 | 0.23 | 0.229 | Ki [3]: 2800 nM; Ki [4]: > 4000 nM; Ki [5]: 3000 nM; Ki [6]: 4400 nM; Ki [7]: 12000 nM
18 | c1ccc2c3c(c(N4CCNCC4)nc2c1)CCCC3 | 1.7 |  | 
19 | O=[N+]([O-])c1ccc2nc(N3CCNCC3)ccc2c1 [6-NITROQUIPAZINE] | 58 |  | Ki [7]: 0.12 nM
20 | CCCN(CCC)C1CCc2cccc(O)c2C1 (stereo not given) [8-OH-DPAT] | 1.2 |  | 
21 | c1ccc2nc(N3CCNCC3)ccc2c1 [QUIPAZINE] |  |  | Ki [4]: 310 nM; Ki [6]: 190 nM

From ChEMBL document CHEMBL1131485, “Novel potent and selective central 5-HT3 receptor ligands provided with different intrinsic efficacy. 1. Mapping the central 5-HT3 receptor binding site by arylpiperazine derivatives” (J Med Chem, 1998)
